Data set [1] relates to Plasmodium falciparum. Kind of data set: Antimalarial activity against chloroquine resistant, mefloquine sensitive Plasmodium falciparum W2 infected in human erythrocytes by [3H]-hypoxanthine incorporation assay. Format: functional, organism-based.
Data set [2] is described as follows: Cytotoxicity against human HepG2 cells after 24 hrs by MTT assay. Format: cell-based. Particulars: read-out: LD50. Put shortly: (§1)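 Trypsinized cells seeded at 5 × 10³/well and allowed to adhere 18 h. Compounds added at varied concentrations for 24 h. MTT then added for 3 h, formazan dissolved in DMSO, absorbance read at 570 and 630 nm. Viability taken as % of untreated control after background subtraction, and LD50 derived.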

A short description of data set [3]: Cytotoxicity against african green monkey BGMK cells after 24 hrs by MTT assay. The conditions noted are these: chlorocebus aethiops, read-out: LD50. It is filed as cell-based. Put shortly: as §1

SMILES strings stand for the structures. Values after ≈ are worked out from the molar mass of the structure shown. Bounds are passed on as bounds.

Regarding `CC(C)(C)OC(=O)N[C@@H](Cc1ccccc1)[C@H](O)CSc1ncccn1`, in data set [1], the IC50 was over 50 µg/mL. For the same compound, the CC50 at 24 h in data set [2] stood at 197 µg/mL (≈ 525 µM); in data set [3], 170 µg/mL (≈ 453 µM).

In data set [1], `CC(C)(C)OC(=O)N[C@@H](Cc1ccccc1)[C@H](O)CSc1ccccn1` had an IC50 of 31.7 µg/mL (≈ 84.6 µM). The CC50 at 24 h in data set [2] and in data set [3] was over 200 µg/mL in each case.

The compound `O=[N+]([O-])c1ccc(S(=O)(=O)N[C@@H](Cc2ccccc2)[C@H](O)CSc2ncccn2)cc1` returned an IC50 in data set [1] of 15 µg/mL (≈ 32.6 µM). Further, the CC50 at 24 h in data set [2] and in data set [3] was over 200 µg/mL each time.

In data set [1], `O=S(=O)(N[C@@H](Cc1ccccc1)[C@H](O)CSc1ncccn1)c1ccc(Br)cc1` gave an IC50 of 25 µg/mL (≈ 50.6 µM). Further, the CC50 at 24 h in data set [2] came to 101 µg/mL (≈ 204 µM); in data set [3], 99 µg/mL (≈ 200 µM).

In data set [1], `O=[N+]([O-])c1ccc(S(=O)(=O)N[C@@H](Cc2ccccc2)[C@H](O)CSc2ccccn2)cc1` showed an IC50 of over 50 µg/mL. Also, the CC50 at 24 h in data set [2] and in data set [3] was over 200 µg/mL in each case.

For the compound `Cc1ccc(S(=O)(=O)N[C@@H](Cc2ccccc2)[C@H](O)CSc2ccccn2)cc1`, in data set [1], the IC50 was over 50 µg/mL. Moreover, the CC50 at 24 h in data set [2] is 191 µg/mL (≈ 446 µM); in data set [3], 192 µg/mL (≈ 448 µM).

The values are drawn from ChEMBL document CHEMBL1909555, “Synthesis and antimalarial activity of thioetherhydroxyethylsulfonamides, potential aspartyl protease inhibitors, Part 3” (Eur J Med Chem, 2011).
